In publication PMC3115441 (Chemical biology & drug design, 2011):
“Also recorded” adds a separate entry of the source. Like-named read-outs stand apart in the source and are kept apart here.

How the values were obtained:
mice = test: Acute toxicity, minimal motor impairment; format: in vivo; details: for TOX (30) N/F, animals toxic over tested / TOX (100) N/F, animals toxic over tested / TOX (300) N/F, animals toxic over tested: rotorod; for TOX (30) N/F, animals toxic over tested: 30 mg/kg
[1] = system: PCP site of the NMDA receptor complex; test: [3H]; format: binding, rat; details: for % inhibition of 1 nM [3H] (+)-MK-801: compound at 10 μM (10,000 nM); for IC50: rat forebrain homogenate, 1 nM (+)-[3H]MK-801; for Ki: read-out: NMDA affinity Ki, calculated by Cheng and Prusoff equation
Procedure, shortened: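 Washed rat forebrain homogenate (30 ug/mL protein) in 10 mM HEPES, pH 7.4, with 1 nM (+)-[3H]MK-801, 100 uM glutamate, 30 uM glycine and varied competitor concentrations. Nonspecific binding was set with 30 uM (+)-MK-801. Incubation ran 2 h at room temperature, then vacuum filtration onto GF/B filters, three buffer washes and scintillation counting.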

MES-induced seizures = test: Maximal electroshock; format: in vivo, mice; details: for MES (30) N/F, animals active over tested: 30 mg/kg i.p.; for MES (100) N/F, animals active over tested: 100 mg/kg i.p.; for MES protection (in words): 100 mg/kg; for MES neuroprotective activity (in words): mouse, in vivo
Procedure, shortened: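 Mice received test compound i.p. at 30, 100 or 300 mg/kg in 0.01 ml/g and were tested at various intervals after dosing. Corneal electrodes primed with 0.5% tetracaine HCl electrolyte delivered 60 Hz alternating current, 50 mA, for 0.2 s. An animal counted as protected when the hindlimb tonic extensor component was abolished. Results are scored as animals protected over tested.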

Serotonin 2A (5-HT2A) = Serotonin 2A (5-HT2A) (Homo sapiens, UniProt P28223); test: NIMH-PDSP radioligand binding, 5-HT2A
Sequence of Serotonin 2A (5-HT2A) (P28223 whole entry): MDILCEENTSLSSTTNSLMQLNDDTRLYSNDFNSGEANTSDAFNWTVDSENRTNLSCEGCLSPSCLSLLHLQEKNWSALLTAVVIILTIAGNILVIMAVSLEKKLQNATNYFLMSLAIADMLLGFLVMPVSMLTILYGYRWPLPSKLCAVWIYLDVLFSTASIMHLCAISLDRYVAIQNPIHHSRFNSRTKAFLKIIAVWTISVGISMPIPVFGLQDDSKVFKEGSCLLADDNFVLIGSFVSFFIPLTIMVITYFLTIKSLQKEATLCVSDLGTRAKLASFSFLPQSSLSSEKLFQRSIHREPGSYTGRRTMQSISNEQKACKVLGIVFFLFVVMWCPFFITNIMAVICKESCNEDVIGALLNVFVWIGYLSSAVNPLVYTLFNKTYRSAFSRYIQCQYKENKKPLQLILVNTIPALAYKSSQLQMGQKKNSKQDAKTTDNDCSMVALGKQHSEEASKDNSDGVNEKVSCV

Dopamine 1 (D1) = Dopamine 1 (D1) (Homo sapiens, UniProt P21728); test: NIMH-PDSP radioligand binding, D1
Sequence of Dopamine 1 (D1) (P21728 whole entry): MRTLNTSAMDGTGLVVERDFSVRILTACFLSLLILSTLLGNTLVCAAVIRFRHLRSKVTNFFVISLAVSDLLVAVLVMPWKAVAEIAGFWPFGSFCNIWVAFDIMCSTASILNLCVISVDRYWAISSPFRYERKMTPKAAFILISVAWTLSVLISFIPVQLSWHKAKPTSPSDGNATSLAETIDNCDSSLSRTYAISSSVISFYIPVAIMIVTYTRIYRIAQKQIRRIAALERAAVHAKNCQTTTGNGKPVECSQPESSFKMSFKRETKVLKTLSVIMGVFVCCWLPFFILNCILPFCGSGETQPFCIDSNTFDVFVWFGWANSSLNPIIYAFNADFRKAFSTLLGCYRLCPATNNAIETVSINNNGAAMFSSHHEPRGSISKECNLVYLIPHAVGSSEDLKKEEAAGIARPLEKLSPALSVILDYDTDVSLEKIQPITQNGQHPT

[2] = system: Metrazol-induced clonic seizures; test: Subcutaneous Metrazol seizure threshold test; format: in vivo, mice; details: for scMET (30) N/F, animals active over tested: 30 mg/kg; for scMET (100) N/F, animals active over tested: 100 mg/kg; for scMET (300) N/F, animals active over tested: 300 mg/kg
Sigma2 = molecular target: T1, Sigma2 (Rattus norvegicus, UniProt Q5U3Y7); test: NIMH-PDSP radioligand binding, Sigma-2
T1 sequence (Q5U3Y7 1-176): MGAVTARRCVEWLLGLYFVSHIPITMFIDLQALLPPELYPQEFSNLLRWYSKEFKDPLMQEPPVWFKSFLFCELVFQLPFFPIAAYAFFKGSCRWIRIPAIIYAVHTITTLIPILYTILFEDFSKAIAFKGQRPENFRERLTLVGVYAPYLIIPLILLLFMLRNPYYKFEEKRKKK

Sigma1 = Sigma1 (Rattus norvegicus, UniProt Q9R0C9); test: NIMH-PDSP radioligand binding, Sigma-1
Sequence of Sigma1 (Q9R0C9 whole entry): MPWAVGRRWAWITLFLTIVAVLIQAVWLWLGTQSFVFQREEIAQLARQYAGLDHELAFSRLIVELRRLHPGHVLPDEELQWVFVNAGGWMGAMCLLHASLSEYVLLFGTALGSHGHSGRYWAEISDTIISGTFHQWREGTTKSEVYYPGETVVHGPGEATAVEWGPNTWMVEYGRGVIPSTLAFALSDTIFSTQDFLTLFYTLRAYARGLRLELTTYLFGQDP

Dopamine 2 (D2) = Dopamine 2 (D2) (Homo sapiens, UniProt P14416); test: NIMH-PDSP radioligand binding, D2
Sequence of Dopamine 2 (D2) (P14416 whole entry): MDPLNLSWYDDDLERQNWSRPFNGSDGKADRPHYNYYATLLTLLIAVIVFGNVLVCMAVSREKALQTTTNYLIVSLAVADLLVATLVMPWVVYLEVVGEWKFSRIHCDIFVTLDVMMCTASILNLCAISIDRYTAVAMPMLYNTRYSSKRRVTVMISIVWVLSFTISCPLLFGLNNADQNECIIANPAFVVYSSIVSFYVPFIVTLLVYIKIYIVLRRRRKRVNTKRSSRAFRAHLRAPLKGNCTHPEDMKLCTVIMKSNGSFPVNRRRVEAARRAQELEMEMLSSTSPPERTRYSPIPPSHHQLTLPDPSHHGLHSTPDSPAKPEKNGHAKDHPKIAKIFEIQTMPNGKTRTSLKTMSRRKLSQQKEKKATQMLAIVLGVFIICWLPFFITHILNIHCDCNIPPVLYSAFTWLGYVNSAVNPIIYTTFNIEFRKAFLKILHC

[3] = molecular target: Dopamine Transporter (DAT) (Homo sapiens, UniProt Q01959); test: NIMH-PDSP radioligand binding, DAT
Sequence of Dopamine Transporter (DAT) (Q01959 whole entry): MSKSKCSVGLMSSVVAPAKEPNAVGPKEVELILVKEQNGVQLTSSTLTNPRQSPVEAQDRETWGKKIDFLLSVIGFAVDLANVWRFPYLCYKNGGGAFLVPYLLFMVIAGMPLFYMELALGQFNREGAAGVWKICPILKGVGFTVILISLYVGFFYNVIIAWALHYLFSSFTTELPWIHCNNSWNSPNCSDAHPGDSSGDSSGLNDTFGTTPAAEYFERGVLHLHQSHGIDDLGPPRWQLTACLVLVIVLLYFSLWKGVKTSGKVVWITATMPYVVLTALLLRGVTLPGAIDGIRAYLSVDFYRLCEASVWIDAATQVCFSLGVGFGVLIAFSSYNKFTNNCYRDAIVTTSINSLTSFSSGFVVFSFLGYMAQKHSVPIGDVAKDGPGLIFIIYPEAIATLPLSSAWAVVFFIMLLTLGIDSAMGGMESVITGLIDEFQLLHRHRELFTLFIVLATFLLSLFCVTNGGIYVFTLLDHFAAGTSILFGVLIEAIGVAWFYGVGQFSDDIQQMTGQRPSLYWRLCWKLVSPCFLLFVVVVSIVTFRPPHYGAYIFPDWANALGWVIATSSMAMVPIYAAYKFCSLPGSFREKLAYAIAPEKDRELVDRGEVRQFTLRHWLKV

[4] = molecular target: κ- opioid receptors (KOR) (Rattus norvegicus, UniProt P34975); test: NIMH-PDSP radioligand binding, KOR
Sequence of κ- opioid receptors (KOR) (P34975 whole entry): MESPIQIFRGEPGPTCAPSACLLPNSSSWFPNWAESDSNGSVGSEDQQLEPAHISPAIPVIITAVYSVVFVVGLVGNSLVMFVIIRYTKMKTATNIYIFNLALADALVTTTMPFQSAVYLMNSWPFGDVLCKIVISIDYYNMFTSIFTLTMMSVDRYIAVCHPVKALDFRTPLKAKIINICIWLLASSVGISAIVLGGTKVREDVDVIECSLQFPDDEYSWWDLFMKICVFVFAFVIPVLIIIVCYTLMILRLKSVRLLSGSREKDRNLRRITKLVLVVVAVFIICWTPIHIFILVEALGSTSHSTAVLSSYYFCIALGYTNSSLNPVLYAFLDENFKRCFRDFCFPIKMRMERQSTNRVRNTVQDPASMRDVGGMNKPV

[5] = molecular target: μ- opioid receptors (MOR) (Homo sapiens, UniProt P35372); test: NIMH-PDSP radioligand binding, MOR
Sequence of μ- opioid receptors (MOR) (P35372 whole entry): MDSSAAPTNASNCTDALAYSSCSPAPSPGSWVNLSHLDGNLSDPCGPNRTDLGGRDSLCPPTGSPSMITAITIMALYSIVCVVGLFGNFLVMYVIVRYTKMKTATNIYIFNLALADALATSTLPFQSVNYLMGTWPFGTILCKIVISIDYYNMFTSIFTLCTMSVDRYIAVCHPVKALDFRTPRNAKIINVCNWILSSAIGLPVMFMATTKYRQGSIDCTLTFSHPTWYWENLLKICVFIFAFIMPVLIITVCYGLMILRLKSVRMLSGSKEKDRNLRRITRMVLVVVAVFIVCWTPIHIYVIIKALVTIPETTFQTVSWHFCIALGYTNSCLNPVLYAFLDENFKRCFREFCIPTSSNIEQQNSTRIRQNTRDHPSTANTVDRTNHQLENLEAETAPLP

[6] = molecular target: Serotonin Transporter (SERT) (Homo sapiens, UniProt P31645); test: NIMH-PDSP radioligand binding, SERT
Sequence of Serotonin Transporter (SERT) (P31645 whole entry): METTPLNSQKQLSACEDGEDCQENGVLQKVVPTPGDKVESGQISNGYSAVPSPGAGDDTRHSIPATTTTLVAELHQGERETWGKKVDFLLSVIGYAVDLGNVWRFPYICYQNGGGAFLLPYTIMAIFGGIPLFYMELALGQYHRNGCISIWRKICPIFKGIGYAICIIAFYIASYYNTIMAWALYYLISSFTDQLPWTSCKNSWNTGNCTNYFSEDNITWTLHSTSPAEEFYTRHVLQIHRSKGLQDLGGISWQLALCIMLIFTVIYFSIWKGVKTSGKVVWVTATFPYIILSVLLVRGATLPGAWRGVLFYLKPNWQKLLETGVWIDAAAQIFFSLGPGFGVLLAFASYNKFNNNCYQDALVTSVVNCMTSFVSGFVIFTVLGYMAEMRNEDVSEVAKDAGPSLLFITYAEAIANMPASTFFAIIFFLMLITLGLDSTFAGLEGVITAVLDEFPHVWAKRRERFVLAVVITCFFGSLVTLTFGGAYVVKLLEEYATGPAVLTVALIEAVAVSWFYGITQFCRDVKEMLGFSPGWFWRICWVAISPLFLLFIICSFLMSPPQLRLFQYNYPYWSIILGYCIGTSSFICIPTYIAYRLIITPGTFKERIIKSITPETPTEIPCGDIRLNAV

[7] = molecular target: Norepinephrine Transporter (NET) (Homo sapiens, UniProt P23975); test: NIMH-PDSP radioligand binding, NET
Sequence of Norepinephrine Transporter (NET) (P23975 whole entry): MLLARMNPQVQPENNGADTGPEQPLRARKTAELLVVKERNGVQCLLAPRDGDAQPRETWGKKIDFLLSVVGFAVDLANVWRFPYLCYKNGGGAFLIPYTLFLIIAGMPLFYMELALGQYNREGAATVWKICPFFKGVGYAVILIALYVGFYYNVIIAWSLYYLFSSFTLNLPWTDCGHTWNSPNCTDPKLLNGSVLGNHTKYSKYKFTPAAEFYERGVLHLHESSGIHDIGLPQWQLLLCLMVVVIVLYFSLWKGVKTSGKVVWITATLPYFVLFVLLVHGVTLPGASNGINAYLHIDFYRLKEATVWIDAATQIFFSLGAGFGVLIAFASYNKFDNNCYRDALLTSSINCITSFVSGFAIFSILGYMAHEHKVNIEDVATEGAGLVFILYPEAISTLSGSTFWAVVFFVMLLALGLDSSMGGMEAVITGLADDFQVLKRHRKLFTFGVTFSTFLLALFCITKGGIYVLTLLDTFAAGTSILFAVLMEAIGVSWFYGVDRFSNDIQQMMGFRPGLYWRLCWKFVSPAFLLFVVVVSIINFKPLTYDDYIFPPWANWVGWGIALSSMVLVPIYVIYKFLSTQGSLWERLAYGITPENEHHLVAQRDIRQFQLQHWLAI

Row | Compound | TOX comments (mice; 300 mg/kg, 0.5 h) | TOX (30) N/F, animals toxic over tested (mice; 0.5 h) | TOX (30) N/F, animals toxic over tested (mice; 4.0 h) | TOX (100) N/F, animals toxic over tested (mice; 100 mg/kg, 0.5 h) | TOX (100) N/F, animals toxic over tested (mice; 100 mg/kg, 4.0 h) | TOX (300) N/F, animals toxic over tested (mice; 300 mg/kg, 0.5 h) | MES (30) N/F, animals active over tested (MES-induced seizures; 0.5 h) | MES (30) N/F, animals active over tested (MES-induced seizures; 4.0 h) | MES (100) N/F, animals active over tested (MES-induced seizures; 4.0 h) | Ki (Serotonin 2A (5-HT2A)) [µM] | Ki (Dopamine 1 (D1)) [µM] | scMET (30) N/F, animals active over tested ([2]; 0.5 h) | scMET (30) N/F, animals active over tested ([2]; 4.0 h) | scMET (100) N/F, animals active over tested ([2]; 0.5 h) | scMET (100) N/F, animals active over tested ([2]; 4.0 h) | Ki (Sigma2) [µM] | Ki (Sigma1) [µM] | Ki (Dopamine 2 (D2)) [µM] | Ki [3] [µM] | Ki [4] [µM] | also measured
1 | NC1(c2ccccc2)CC2CCC1C2 (stereo not drawn) [Compound 4a, 2-phenylbicyclo[2.2.1]heptan-2-amine] | Death | 0/4 | 0/2 | 8/8 | 0/2 | 4/4 / | 0/1 0/1 | 0/1 0/1 | 1/1 | > 10 | > 10 | 0/1 0/1 | 0/1 0/1 | 0/1 0/1 | 0/1 0/1 | 0.995 | 2.2 | > 10 | > 10 | > 10 | TOX comments (mice; 100 mg/kg, 0.5 h): Severe Tremors, Death following clonic seizure; % inhibition of 1 nM [3H] (+)-MK-801 [1]: greater than 90%; IC50 [1]: 13.3 ± 0.63 µM; Ki [1]: 8.45 µM; Ki [5]: > 10 µM; Ki [6]: > 10 µM; Ki [7]: > 10 µM
2 | NC1(c2ccc(F)cc2)CC2CCC1C2 (stereo not drawn) [Compound 4b, 2-(4-fluorophenyl)bicyclo[2.2.1]heptan-2-amine] | Death following clonic seizure | 0/4 | 0/2 | 8/8 | 0/4 | 4/4 / | 0/1 0/1 | 0/1 0/1 | 0/3 | > 10 | > 10 | 0/1 0/1 | 0/1 0/1 | 0/1 0/1 | 0/1 0/1 | > 10 | > 10 | > 10 | > 10 | > 10 | TOX comments (mice; 100 mg/kg, 0.5 h): Severe Tremors, Clonic seizures; MES (100) N/F, animals active over tested (MES-induced seizures; 0.5 h): 3/3; Ki [5]: > 10 µM; Ki [6]: > 10 µM; Ki [7]: > 10 µM
3 | c1ccc(C2(NCCN3CCCCC3)CC3CCC2C3)cc1 (stereo not drawn) [Compound 5a, 2-Phenyl-N-(2-(piperidin-1-yl)ethyl)bicyclo[2.2.1]heptan-2-amine] | Death | 0/4 | 0/2 | 8/8 | 0/4 | 4/4 / | 0/1 0/1 | 0/1 0/1 | 1/3 | 2.64 | > 10 | 0/1 0/1 | 0/1 0/1 | 0/1 0/1 | 0/1 0/1 | > 10 | > 10 | > 10 | > 10 | 0.876 | TOX comments (mice; 100 mg/kg, 0.5 h): Clonic seizures; toxicity profile (in words) (mice; mouse, in vivo): acceptable toxicity profile; affinity for NMDA (in words) [1]: highest affinity for NMDA; % inhibition of 1 nM [3H] (+)-MK-801 [1]: greater than 90%; IC50 [1]: 7.86 ± 1.64 µM; Ki [1]: 5.28 µM; MES protection (in words) (MES-induced seizures): MES neuroprotection activity; MES (100) N/F, animals active over tested (MES-induced seizures; 0.5 h): 3/3; MES neuroprotective activity (in words) (MES-induced seizures): greatest degree of protection from MES induced neural damage and death; Ki [5]: > 10 µM; Ki [6]: > 10 µM; Ki [7]: > 10 µM
4 | c1ccc(C2(NCCN3CCOCC3)CC3CCC2C3)cc1 (stereo not drawn) [Compound 5c, N-(2-morpholinoethyl)-2-phenylbicyclo [2.2.1] heptan-2-amine] | Death following clonic seizure; also recorded: Clonic seizures | 0/4 | 0/2 | 6/8 | 0/4 | 4/4 | 0/1 0/1 | 0/1 0/1 | 0/3 | > 10 | > 10 | 0/1 0/1 | 0/1 0/1 | 0/1 0/1 | 0/1 0/1 | > 10 | > 10 | > 10 | 2.57 | 0.988 | TOX comments (mice; 100 mg/kg, 0.5 h): Clonic seizures; TOX comments (mice; 300 mg/kg, 4 h): Death; TOX (300) N/F, animals toxic over tested (mice; 300 mg/kg, 4.0 h): 1/1; affinity for NMDA (in words) [1]: did not exhibit significant affinity; MES (100) N/F, animals active over tested (MES-induced seizures; 0.5 h): 2/3; MES neuroprotective activity (in words) (MES-induced seizures): displayed MES neuroprotective activity; scMET (300) N/F, animals active over tested ([2]; 0.5 h): 0/1; scMET (300) N/F, animals active over tested ([2]; 4.0 h): 0/0; Ki [5]: > 10 µM; Ki [6]: > 10 µM; Ki [7]: > 10 µM
5 | c1ccc(C2(NCCN3CCCC3)CC3CCC2C3)cc1 (stereo not drawn) [Compound 5e, 2-Phenyl-N-(2-(pyrrolidin-1-yl)ethyl) bicyclo[2.2.1]heptan-2-amine] | Diarrhea; also recorded: Unable to grasp rotorod; also recorded: Death | 0/4 | 0/2 | 0/8 | 0/4 | 4/4 / | 0/1 0/1 | 0/1 0/1 | 0/3 0/3 | > 10 | > 10 | 0/1 0/1 | 0/1 0/1 | 0/1 0/1 | 0/1 0/1 | > 10 | > 10 | > 10 | 3.62 | 4.51 | % inhibition of 1 nM [3H] (+)-MK-801 [1]: greater than 90%; IC50 [1]: 8.48 ± 3.11 µM; Ki [1]: 5.67 µM; MES protection (in words) (MES-induced seizures): all protective in the MES test at the dose of 100 mg/kg except for compound 5e; MES (100) N/F, animals active over tested (MES-induced seizures; 0.5 h): 0/3 0/3; scMET (300) N/F, animals active over tested ([2]; 0.5 h): 0/1; scMET (300) N/F, animals active over tested ([2]; 4.0 h): 0/0; Ki [5]: > 10 µM; Ki [6]: > 10 µM; Ki [7]: > 10 µM
6 | (+)-MK-801 [reference compound] | – | – | – | – | – | – | – | – | – | – | – | – | – | – | – | – | – | – | – | – | Kd ([1]; read-out: Kd for (+)-MK-801 binding, saturation conditions, homologous binding assay): 0.00175 µM; Ki ([1]; reference): 0.00136 µM
